# Data: ChEMBL document CHEMBL1122654, “Phosphorus analogues of gamma-aminobutyric acid, a new class of anticonvulsants” (J Med Chem, 1984)
# Activity calls are given as the source filed them.
# What was measured:
# Mus musculus [1] = assay: In vivo anticonvulsant activity against electric shock induced seizures(MES) in mice 0.5 hr after ip administration; ++ indicates activity at 300 mg/kg.; assay type: functional, organism-based; design: dose 300 mg/kg
# Mus musculus [2] = assay: In vivo anticonvulsant activity against electric shock induced seizures(MES) in mice 4 hr after ip administration; + indicates activity at 600 mg/kg.; assay type: functional, organism-based; design: dose 600 mg/kg
# Mus musculus [3] = assay: In vivo anticonvulsant activity against pentylene tetrazole seizure threshold(SMC) in mice 0.5 hr after sc administration; + indicates activity at 600 mg/kg.; assay type: functional, organism-based; design: dose 600 mg/kg
# Mus musculus [4] = assay: In vivo anticonvulsant activity against pentylene tetrazole seizure threshold(SMC) in mice 4 hr after sc administration; + indicates activity at 600 mg/kg.; assay type: functional, organism-based; design: dose 600 mg/kg
# Mus musculus [5] = assay: In vivo neurotoxicity at 600mg/kg, number of animals exhibiting neurotoxicity in the rotarod test / number of animals tested 0.5 hr; 4/4; assay type: toxicity, organism-based
# Mus musculus [6] = assay: In vivo neurotoxicity at 600 mg/kg, number of animals exhibiting neurotoxicity in the rotarod test / number of animals tested 4 hr; 1/2; assay type: toxicity, organism-based; design: dose 600 mg/kg
# [7] = molecular target: GABA B receptor (Rattus norvegicus) (UniProt Q9Z0U4+O88871); assay: (§1) Displacement of [3H]GABA from GABA-B binding sites in brain homogenates (relative to 100 uM baclofen) at 100 uM; assay type: tissue-based
# In short: (§2)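 Rat brain membrane binding (male Sprague-Dawley) using 10 nM [3H]GABA, with 100 µM isoguvacine present to block GABA-A sites. Test concentration 100 µM. Percent inhibition expressed relative to 100 µM baclofen. Mean of two separate experiments, each in triplicate.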
# [8] = molecular target: T1, GABA-A receptor; anion channel (Rattus norvegicus) (UniProt O09028+P15431+P18506+P18508+P19969+P20236+P23574+P23576+P28471+P28473+P30191+P62813+P63079+P63138+Q91ZM7+Q9ES14); assay: Displacement of [3H]-GABA from Gamma-aminobutyric acid A receptor binding sites in brain homogenates (relative to 1 mM GABA) at 100 uM; assay type: tissue-based
# In short: (§3)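 Male Sprague-Dawley rat brain, frozen, homogenized in 50 mM Tris-citrate (pH 7.1 at 4 °C). Membranes treated with 0.05% Triton X-100 for 30 min at 37 °C and resuspended at 0.5–1.0 mg/mL protein. Incubated with 8 nM [3H]GABA for 5 min at 4 °C, stopped by centrifugation, and counted by scintillation. Test concentration 100 µM. Expressed as percent of the inhibition given by 1 mM GABA. Mean of two experiments, each in triplicate.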
# Mus musculus [9] = assay: In vivo anticonvulsant activity against electric shock induced seizures(MES) in mice 0.5 hr after ip administration; inactive at 600 mg/kg; assay type: functional, organism-based; design: dose 600 mg/kg
# Mus musculus [10] = assay: In vivo anticonvulsant activity against pentylene tetrazole seizure threshold(SMC) in mice 0.5 hr after sc administration; inactive at 600 mg/kg; assay type: functional, organism-based; design: dose 600 mg/kg
# Mus musculus [11] = assay: In vivo anticonvulsant activity against pentylene tetrazole seizure threshold(SMC) in mice 4 hr after sc administration; inactive at 600 mg/kg; assay type: functional, organism-based; design: dose 600 mg/kg
# Mus musculus [12] = assay: In vivo anticonvulsant activity against electric shock induced seizures(MES) in mice 4 hr after ip administration; inactive at 600 mg/kg; assay type: functional, organism-based; design: dose 600 mg/kg
# [13] = Partition coefficient (logP); assay type: physicochemical; conditions: octanol/water
# Mus musculus [14] = assay: In vivo neurotoxicity at 600 mg/kg, number of animals exhibiting neurotoxicity in the rotarod test / number of animals tested 4 hr; 0/2; assay type: toxicity, organism-based; design: dose 600 mg/kg
# Mus musculus [15] = assay: In vivo neurotoxicity at 600 mg/kg, number of animals exhibiting neurotoxicity in the rotarod test / number of animals tested at 0.5 hr; 0/4; assay type: toxicity, organism-based; design: dose 600 mg/kg
# [16] = molecular target: T1, GABA-A receptor; anion channel (Rattus norvegicus); assay: Displacement of [3H]GABA from Gamma-aminobutyric acid A receptor binding sites in brain homogenates (relative to 1 mM GABA) at 100 uM; assay type: tissue-based; in short: as §3
# Mus musculus [17] = assay: In vivo anticonvulsant activity against electric shock induced seizures(MES) in mice; 104-131; assay type: functional
# Mus musculus [18] = assay: In vivo neurotoxicity at 600 mg/kg, number of animals exhibiting neurotoxicity in the rotarod test / number of animals tested 4 hr; assay type: toxicity, organism-based; design: dose 600 mg/kg
# Mus musculus [19] = assay: In vivo neurotoxicity at 600 mg/kg, number of animals exhibiting neurotoxicity in the rotarod test / number of animals tested at 0.5 hr; assay type: toxicity, organism-based; design: dose 600 mg/kg
# Mus musculus [20] = assay: In vivo anticonvulsant activity against electric shock induced seizures(MES) in mice 0.5 hr after ip administration; + indicates activity at 600 mg/kg.; assay type: functional, organism-based; design: dose 600 mg/kg
# Mus musculus [21] = assay: In vivo anticonvulsant activity against electric shock induced seizures(MES) in mice 4 hr after ip administration; + indicates activity at 600 mg/kg; assay type: functional, organism-based; design: dose 600 mg/kg
# Mus musculus [22] = assay: In vivo anticonvulsant activity against pentylene tetrazole seizure threshold(SMC) in mice 0.5 hr after sc administration; +++ indicates activity at 100 mg/kg; assay type: functional, organism-based; design: dose 100 mg/kg
# Mus musculus [23] = assay: In vivo anticonvulsant activity against pentylene tetrazole seizure threshold(SMC) in mice 4 hr after sc administration; - indicates inactive at 600 mg/kg; assay type: functional, organism-based; design: dose 600 mg/kg
# Mus musculus [24] = assay: In vivo anticonvulsant activity against electric shock induced seizures(MES) in mice 0.5 hr after ip administration; active at 300 mg/kg; assay type: functional, organism-based; design: dose 300 mg/kg
# Mus musculus [25] = assay: In vivo anticonvulsant activity against electric shock induced seizures(MES) in mice 4 hr after ip administration; active at 300 mg/kg; assay type: functional, organism-based; design: dose 300 mg/kg
# Mus musculus [26] = assay: In vivo anticonvulsant activity against pentylene tetrazole seizure threshold(SMC) in mice 0.5 hr after sc administration; active at 600 mg/kg; assay type: functional, organism-based; design: dose 600 mg/kg
# Mus musculus [27] = assay: In vivo neurotoxicity at 600 mg/kg, number of animals exhibiting neurotoxicity in the rotarod test / number of animals tested at 0.5 hr; 1/4; assay type: toxicity, organism-based; design: dose 600 mg/kg
# Mus musculus [28] = assay: In vivo neurotoxicity at 600 mg/kg, number of animals exhibiting neurotoxicity in the rotarod test / number of animals tested 4 hr; 2/2; assay type: toxicity, organism-based; design: dose 600 mg/kg
# Mus musculus [29] = assay: In vivo neurotoxicity at 600 mg/kg, number of animals exhibiting neurotoxicity in the rotarod test / number of animals tested at 0.5 hr; 4/4; assay type: toxicity, organism-based; design: dose 600 mg/kg
# Rattus norvegicus = species: Rattus norvegicus; assay: as §1; assay type: tissue-based; in short: as §2
# Mus musculus [30] = assay: In vivo anticonvulsant activity against electric shock induced seizures(MES) in mice 0.5 hr after ip administration; active at 600 mg/kg; assay type: functional, organism-based; design: dose 600 mg/kg
structure (smiles),measurement,setting,value
CCOP(=O)(OCC)c1cccc(N)c1,Anticonvulsant activity,Mus musculus [1],activity at 300 mg/kg
same,Anticonvulsant activity,Mus musculus [2],activity at 300 mg/kg
same,Anticonvulsant activity,Mus musculus [3],activity at 300 mg/kg
same,Anticonvulsant activity,Mus musculus [4],activity at 300 mg/kg
same,Toxicity,Mus musculus [5],4
same,Toxicity,Mus musculus [6],1
NCCOP(=O)(O)Oc1ccccc1,inhibition,[7],40%
same,inhibition,[8],13%
same,Anticonvulsant activity,Mus musculus [9],inactive
same,Anticonvulsant activityAnticonvulsant activity,Mus musculus [10],inactive
same,Anticonvulsant activity,Mus musculus [11],inactive
same,Anticonvulsant activity,Mus musculus [12],inactive
COP(=O)(OC)Oc1ccc([N+](=O)[O-])c(Cl)c1,logP,[13],1.83
CCc1cc(OP(=S)(OC)OC)ccc1[N+](=O)[O-],logP,[13],3.84
Nc1cccc(P(=O)(O)O)c1,Toxicity,Mus musculus [14],0
same,Toxicity,Mus musculus [15],0
CCOP(=O)(OCC)Oc1ccc(SC)c(Cl)c1,logP,[13],3.21
COP(=S)(OC)Oc1cccc(NC(C)=O)c1,inhibition,[16],inactive
CN1C(=O)CC(c2ccccc2)C1=O (configuration not stated) [PHENSUXIMIDE],ED50,Mus musculus [17],112 mg/kg
CCOP(=S)(OCC)Oc1ccccc1,logP,[13],3.46
COP(=O)(OC)Oc1ccc([N+](=O)[O-])cc1Cl,logP,[13],1.83
CC(=O)Nc1ccccc1OP(=O)(Oc1ccccc1)Oc1ccccc1,inhibition,[7],36%
same,inhibition,[8],54%
same,Anticonvulsant activity,Mus musculus [9],inactive
same,Anticonvulsant activity,Mus musculus [10],inactive
same,Anticonvulsant activity,Mus musculus [11],inactive
same,Toxicity,Mus musculus [18],Not Active
same,Toxicity,Mus musculus [19],Not Active
same,Anticonvulsant activity,Mus musculus [12],inactive
CCOP(=O)(OCC)Oc1ccccc1 [PHOSPHORIC ACID DIETHYL ESTER PHENYL ESTER],logP,[13],1.64
COP(=O)(OC)c1cccc(N)c1,inhibition,[7],13%
same,inhibition,[8],13%
same,Anticonvulsant activity,Mus musculus [20],Active
same,Anticonvulsant activity,Mus musculus [21],Active
same,Anticonvulsant activity,Mus musculus [22],Active
same,Anticonvulsant activity,Mus musculus [23],inactive
same,Toxicity,Mus musculus [14],0
same,Toxicity,Mus musculus [15],0
COP(=S)(OC)Oc1ccc([N+](=O)[O-])c(C(C)C)c1,logP,[13],4.05
COP(=O)(OC)Oc1ccc([N+](=O)[O-])c(C)c1 [FENITROXON],logP,[13],1.69
CCOP(=O)(OCC)Oc1ccccc1NC(C)=O,Anticonvulsant activity,Mus musculus [24],active at 300 mg/kg
same,Anticonvulsant activity,Mus musculus [25],active at 300 mg/kg
same,Anticonvulsant activity,Mus musculus [26],active at 300 mg/kg
COP(=S)(OC)Oc1ccc([N+](=O)[O-])cc1 [METHYL PARATHIONE],logP,[13],2.51
COP(=O)(OC)Oc1ccc([N+](=O)[O-])cc1 [DIMETHYL 4-NITROPHENYL PHOSPHATE],logP,[13],1.27
CCc1cc(OP(=O)(OC)OC)ccc1[N+](=O)[O-],logP,[13],2.19
CC(CNP(=O)(Oc1ccccc1)Oc1ccccc1)NP(=O)(Oc1ccccc1)Oc1ccccc1 (configuration not stated),inhibition,[7],20%
COP(=S)(OC)Oc1ccc([N+](=O)[O-])cc1Cl [DICAPTHON],logP,[13],3.44
CCOP(=O)(CCCN)OCC,Toxicity,Mus musculus [14],0
same,Toxicity,Mus musculus [27],1
CC(C)OP(=O)(OC(C)C)c1cccc(N)c1,Anticonvulsant activity,Mus musculus [1],activity at 300 mg/kg
same,Anticonvulsant activity,Mus musculus [2],activity at 300 mg/kg
same,Toxicity,Mus musculus [28],2
same,Toxicity,Mus musculus [29],4
CC(=O)Nc1ccccc1OP(=O)(Oc1ccccc1NC(C)=O)c1ccccc1,inhibition,[8],46%
same,Anticonvulsant activity,Mus musculus [9],inactive
same,Anticonvulsant activity,Mus musculus [10],inactive
same,Anticonvulsant activity,Mus musculus [11],inactive
same,Toxicity,Mus musculus [18],Not Active
same,Toxicity,Mus musculus [19],Not Active
same,Anticonvulsant activity,Mus musculus [12],inactive
COP(=S)(OC)Oc1ccc([N+](=O)[O-])c(Cl)c1 [CHLORTHION],logP,[13],3.45
Nc1cccc(P(=O)(Oc2ccccc2)Oc2ccccc2)c1,inhibition,[7],51%
CCOP(=O)(OCC)Oc1ccc([N+](=O)[O-])cc1 [PARAOXON],logP,[13],1.64
CCCCN1C(=O)CCP1(=O)c1ccccc1 (configuration not stated),inhibition,Rattus norvegicus,67%
same,inhibition,[8],17%
COP(=O)(OC)Oc1cc(C)c([N+](=O)[O-])c(C)c1,logP,[13],2.57
CCOP(=O)(OCC)Oc1ccc(SC)cc1Cl,logP,[13],3.05
COP(=S)(OC)Oc1cc(C)c([N+](=O)[O-])c(C)c1,logP,[13],3.89
COP(=S)(OC)Oc1ccc([N+](=O)[O-])c(C)c1 [FENITROTHION],logP,[13],3.3
CCOP(=S)(OCC)Oc1ccc(SC)cc1Cl,logP,[13],4.4
CCOP(=S)(OCC)Oc1ccccc1NC(C)=O,inhibition,[7],35%
CCOP(=S)(OCC)Oc1ccc([N+](=O)[O-])cc1 [PARATHION],logP,[13],2.98
CC1(C)COP(=S)(c2ccccc2)N1 (configuration not stated),inhibition,[7],15%
same,Anticonvulsant activity,Mus musculus [30],active at 600 mg/kg
CCOP(=S)(OCC)Oc1ccc(SC)c(Cl)c1,logP,[13],5.06
CC(C)(C)CC(C)(C)NP(=O)(Oc1ccccc1)Oc1ccccc1,inhibition,[7],65%
same,Anticonvulsant activity,Mus musculus [30],active at 600 mg/kg
NCCCP(=O)(O)O,inhibition,[7],91%
same,inhibition,[8],12%
same,Anticonvulsant activity,Mus musculus [9],inactive
same,Anticonvulsant activity,Mus musculus [10],inactive
same,Anticonvulsant activity,Mus musculus [11],inactive
same,Toxicity,Mus musculus [18],Not Active
same,Toxicity,Mus musculus [19],Not Active
same,Anticonvulsant activity,Mus musculus [12],inactive
COP(=O)(OC)Oc1ccc([N+](=O)[O-])c(C(C)C)c1,logP,[13],2.57
